PGC1a acetyl inh: PGC1a acetylation modulation, inhibitor mode. U2OS PGC1a acetylation, AlphaScreen anti-acetyl-lysine; with virally co-expressed GCN5 acetyltransferase. inhibition, % at 15.6 µM. 350,000 tested, 0.17% active;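 active = every replicate shows inhibition of at least 40%; inconclusive = mean inhibition at least 40% but some replicate below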;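 note: 0% = neutral control wells and 100% = positive control wells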
PglD inh: PglD (C. jejuni) enzyme inhibition; purified PglD enzyme, DTNB colorimetric CoA detection; inhibition, % at 12.5 µM; 360,000 tested, 0.098% active; AID 602405; in the data active = inhibition above about 16%, passing the limit was not always enough; inconclusive = no clear call, values can overlap the other calls
Env fusion inh: HIV envelope-mediated fusion inhibition. HeLa-JRFL Env/CEM21 cell fusion, luciferase. inhibition, % at 12.3 µM. 360,000 tested, 1.1% active. AID 651610;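 active = mean replicate inhibition score of at least 50 and every replicate individually at or above 50; inconclusive = only one of the two criteria met; inactive = mean below 50 and not all replicates reaching 50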;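 note: 0% = plate neutral controls and 100% = maraviroc near 300 nM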
rRNA inh HTS: selective bacterial rRNA inhibition in E. coli. E. coli WT GFP vs humanized-ribosome RFP mutants, fluorescence, 24 h; stronger effect = lower value; DMSO median 0, no signal -100. GFP signal change (wild-type ribosome), % (concentration not given with the values). 350,000 tested, 1.6% active;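 active = significant combined selectivity score with lowered wild-type GFP, culture density cut under 30%, mutant RFP and density less affected; inactive = any of these conditions unmet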
FN deposition inh: fibronectin deposition inhibition | inhibition, % at 12.6 µM | AH1F fibroblasts, Alexa488-fibronectin deposition fluorescence, overnight | AID 743247 | 350,000 tested, 0.086% active;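 active = mean inhibition across replicates of 30% or more, regardless of how many single replicates reach that level; inconclusive = mean under 30% yet at least half of replicates reach 30%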;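 note: positive control wells lacked labelled fibronectin entirely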
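Assay system: AH1F fibroblasts assembling fluorescent fibronectin matrix; Amount: 10000 AH1F cells per well; Buffer or medium: DMEM, 2% serum; Probe or stimulus: Alexa488-fibronectin, 24 nM final in well; Doses: single compound dose, delivered by pin transfer; Incubation: 1 h adhesion, overnight exposure; Measured by: fluorescence 485/525 nm; Read-out: fibronectin deposition inhibition.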
DENV2 CPE rescue: protects cells from dengue virus 2 cytopathic effect; CPE inhibition, % at 9.99 µM; 350,000 tested, 1.7% active; AID 651640; DENV2-infected cells, cytopathic effect rescue, plate reader; in the data active = CPE inhibition above about 20%, passing the limit was not always enough; inconclusive = no clear call, values can overlap the other calls; tested in BHK-21 cells;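 note: 0% = median of neutral control wells and 100% = median of positive control wells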
Starred values were filed as active, the others as inactive; u = inconclusive; x = no result shown; [ ] = another dose, or the depositor's remark. Compounds with a hit are over-represented: about 3.5% of the library has one in this group of screens.

SMILES	PGC1a acetyl inh	PglD inh	Env fusion inh	rRNA inh HTS	FN deposition inh	DENV2 CPE rescue
Cc1cc(OCC(=O)NNC(=O)c2cnccn2)cc(C)c1Cl	84.6*	-5.7	22.5	0.2	x	5.5
CCOc1cc(N2CCOCC2)c(OCC)cc1NC(=O)[C@H](C)NC(=O)c1ccco1	x	5.6	19.4	3.6	17.8	37.5*
COc1ccc(S(=O)(=O)N(C)C[C@@H]2Oc3ccc(NC(=O)Cn4cnnn4)cc3CC(=O)N([C@@H](C)CO)C[C@H]2C)cc1	-5.2	-3.8	-10.1[16.7 µM]	-2.6	x	18.5
CN(C)S(=O)(=O)c1cccc(NC(=O)COc2ccccc2C(=O)NCc2ccccc2)c1	2.9	1.7	-1.6	-33.9*	x	-1.0
C[C@@H]1CN([C@H](C)CO)S(=O)(=O)c2ccc(-c3cccnc3)cc2O[C@@H]1CN(C)C(=O)NC1CCCC1	-10.2	-3.9	9.7[16.7 µM]	-5.8	-4.1	8.7
COc1cccc(CN2CCCCN3[C@@H](CO)[C@H](c4ccc(C#Cc5cccnc5)cc4)[C@@H]3C2)c1	-2.5	17.5	x	-17.8*	x	u
C[C@H](NC(=O)[C@H]1[C@H](CO)[C@H]2Cn3c(cccc3=O)[C@@H]1N2Cc1cccnc1)c1ccccc1	x	-2.6	x	2.0	x	81.3*
COc1ccc2c3c(n(C)c2c1)[C@H](CO)N(C(=O)c1cccc(F)c1)CC31CCN(C(=O)c2cccc(F)c2)CC1	-2.9	x	x	-4.3	x	2.4
CCOc1ccc2nc(NC(=O)C3(C)CC3(Br)Br)sc2c1 (centres undefined)	-14.2	-2.5	-78.7	-41.9*	4.3	-16.3
COc1cccc(CC(=O)OCC(=O)Nc2nnc(-c3ccccc3)o2)c1	10.4	5.9	-36.8	-27.3*	4.5	102.5*
Cn1c(CN2CCCCC2)nc2cc(NC(=O)c3cccc(Br)c3)ccc21	7.4	2.1	67.1*	x	x	x
O=C(C[C@H]1C[C@@H]2c3cc(NC(=O)C4CCOCC4)ccc3O[C@@H]2[C@H](CO)O1)NCc1ccccc1	0.1	-3.4	83.3*[16.7 µM]	0.5	6.8	0.4
COc1ccc2c3c([nH]c2c1)[C@@H](CO)N(S(=O)(=O)c1cn(C)cn1)CC31CCN(Cc2ccccc2)CC1	x	x	x	-1.9	x	x
CCN(Cc1ccccc1)C(=O)C1CCN(c2ncnc3c2nc2n3CCCCC2)CC1	x	-2.9	2.9	-25.3*	9.3	-3.1
Cc1ccc(NS(=O)(=O)N(C)C)cc1	-0.9	1.4	x	x	x	x
CCOC(=O)c1ccc(NC(=O)O[C@H]2[C@H](OC(=O)Nc3ccccc3)[C@@H](OC(=O)Nc3ccccc3)[C@@H](OC)O[C@@H]2CO)cc1	x	6.0	-96.3[16.7 µM]	x	x	-1.1
NC1=C(Cl)C(=O)c2ccccc2C1=O	x	x	-4.2	-56.8	-2.2	-10.1
O=C(O)CCCc1ccc2c(c1)CCc1ccccc1-2	x	-2.4	62.7*	-43.5	-16.3	-6.2
COc1ccc2c3c([nH]c2c1)[C@@H](CO)N(CC1CC1)CC31CCN(C(=O)c2ccccc2F)CC1	-5.1	x	x	0.8	x	-1.9
CCOC(=O)C1CCN(C2=C(NS(=O)(=O)c3ccc(Br)cc3)C(=O)c3ccccc3C2=O)CC1	x	-0.3	-14.1	-37.5*	-25.6	18.2
CC(C)NC(=O)N(C)C[C@@H]1Oc2ccccc2C(=O)N(C)C[C@H]1C	x	x	x	0.4	7.3	x
COc1ccc(NC(=O)Nc2ccc3c(c2)C(=O)N([C@@H](C)CO)C[C@H](C)[C@H](CN(C)C(=O)Cc2ccccc2)OCCCC[C@H](C)O3)cc1	-6.6	3.7	27.8[16.7 µM]	-2.5	x	21.2*
COc1ccc(OC)c(/C=C/C(=O)OCC(=O)N2C(C)CCCC2C)c1 (centres undefined)	5.1	-1.2	91.5*	-13.3	7.6	-8.2
CCOC(=O)c1cnc(-n2nc(C)cc2C)nc1NC	x	4.8	-49.4	x	4.4	x
CC(=O)c1c(C)[nH]c(C(=O)OCC(=O)N2CCc3ccccc3C2)c1C	-2.4	-3.1	x	-22.2*	3.4	5.1
SMILES	PGC1a acetyl inh	PglD inh	Env fusion inh	rRNA inh HTS	FN deposition inh	DENV2 CPE rescue
O=C(C[C@H]1C[C@@H]2c3cc(NS(=O)(=O)c4ccc(F)cc4)ccc3O[C@@H]2[C@H](CO)O1)N1CCc2ccccc2C1	-0.7	-1.4	22.7[16.7 µM]	-10.0	17.1	-3.1
C[C@@H]1CCCCO[C@@H](CN(C)C(=O)Nc2ccc3c(c2)OCO3)[C@H](C)CN([C@H](C)CO)C(=O)c2cc(NS(=O)(=O)c3ccccc3)ccc2O1	-4.0	-1.2	-22.3[16.7 µM]	-0.6	-5.0	u
Cc1cccc(COCC(Cc2ccccc2)N2CCN(C(=O)c3cccc(Cl)c3)CCC2=O)c1 (centres undefined)	x	3.6	66.2*	-17.3	-1.4	-2.7
CC(C)NC(=O)Nc1ccc2c(c1)C(=O)N([C@H](C)CO)C[C@H](C)[C@@H](CN(C)Cc1ccccc1)O2	6.5	-4.8	-4.8[16.7 µM]	1.6	x	8.7
CN(C)c1ccc2c(c1)[C@H]1C[C@H](CC(=O)NCc3ccc4c(c3)OCO4)O[C@@H](CO)[C@H]1O2	8.2	2.2	4.4[16.7 µM]	-1.6	x	-3.7
C[C@H](NC(=O)C[C@@H]1CC[C@H](NC(=O)c2cccnc2)[C@@H](CO)O1)c1ccccc1	1.6	-7.4	-42.6[16.7 µM]	2.1	1.9	1.7
Cc1noc(C)c1NC(=O)Nc1ccc2c(c1)CC(=O)N([C@@H](C)CO)C[C@@H](C)[C@H](CN(C)Cc1ccc(-c3ccccc3)cc1)O2	15.3	x	-24.6[16.7 µM]	-3.7	x	3.9
Cc1noc(C)c1NC(=O)Nc1ccc2c(c1)C(=O)N([C@@H](C)CO)C[C@@H](C)[C@@H](CN(C)C(=O)Nc1ccc(C(F)(F)F)cc1)O2	7.3	-1.0	x	-60.3	x	32.2*
Cc1ccccc1-c1cc(C(=O)Nc2sc(C(=O)OC(C)C)c(C)c2C#N)c2ccccc2n1	-4.7	-4.6	63.5*	x	0.4	x
COc1ccccc1N(C)S(=O)(=O)c1ccc(Cl)c(C(=O)NCC2(N(C)C)CCCCC2)c1	-7.6	-1.4	94.6*	-0.5	9.8	7.4
O=C(Nc1ccccc1F)N[C@@H]1CC[C@@H](CCNC(=O)C2CCOCC2)O[C@H]1CO	-5.2	0.8	3.4[16.7 µM]	3.0	-14.5	8.6
CCCNC(=O)Nc1ccc2c(c1)C(=O)N(C)C[C@@H](OC)[C@@H](C)CN(C(=O)C1CC1)[C@H](C)CO2	21.9	6.4	x	1.1	3.3	-1.1
O=C(Nc1cccc2cccnc12)c1ccccc1Br	x	x	-3.3	-25.5*	7.3	16.4
O=S(=O)(NCc1ccccc1)c1cccc2cccnc12	x	x	5.3	x	0.1	x
CCC(=O)N(C)C[C@H]1Oc2cc(-c3ccccc3F)ccc2S(=O)(=O)N([C@@H](C)CO)C[C@@H]1C	-5.1	0.4	7.5[16.7 µM]	-6.5	x	-2.3
